From paper PMC8408915 (Biochemistry, 2021)

Target: T1, KDAC8 (Homo sapiens, UniProt Q9BY41)
T1 sequence (Q9BY41 1-377): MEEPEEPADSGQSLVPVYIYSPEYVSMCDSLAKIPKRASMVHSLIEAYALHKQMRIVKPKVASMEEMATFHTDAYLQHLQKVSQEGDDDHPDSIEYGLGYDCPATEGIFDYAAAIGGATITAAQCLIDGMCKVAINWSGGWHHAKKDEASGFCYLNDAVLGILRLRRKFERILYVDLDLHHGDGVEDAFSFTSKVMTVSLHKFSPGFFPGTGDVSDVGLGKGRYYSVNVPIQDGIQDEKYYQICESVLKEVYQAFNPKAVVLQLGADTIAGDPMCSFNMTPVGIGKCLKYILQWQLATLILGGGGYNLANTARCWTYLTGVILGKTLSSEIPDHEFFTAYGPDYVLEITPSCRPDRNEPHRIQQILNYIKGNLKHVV
Assay: KDAC8 endpoint in vitro deacetylation activity assay
Type: biochemical
Conditions: low ionic strength buffer; 200 nM KDAC8, 100 μM peptide, 25 °C, 15-60 min; average of n≥3; limit of reliable detection 0.0004 s^−1
Summary of the method: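 KDAC8 carried a C-terminal His6 tag. It was expressed in ExpiSf9 cells after bacmid transfection (28 °C, 5 days, then 2 days of suspension amplification) and purified on cobalt (TALON) affinity resin. Peptides were N-terminally acetylated and C-terminally amidated. Buffer was 30 mM potassium phosphate pH 7.6 with 5% glycerol and no KCl. Product was detected with fluorescamine, and endpoint activity was averaged.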

Substance | Specific activity of KDAC8 with biologically relevant putative KDAC substrates
GTAK^acSVT | - (- indicates no activity above the limit of reliable detection (0.0004 s^−1).)
PEAK^acSLL | - (- indicates no activity above the limit of reliable detection (0.0004 s^−1).)
EIGK^acTLA | - (- indicates no activity above the limit of reliable detection (0.0004 s^−1).)
LGGK^acQRA | - (- indicates no activity above the limit of reliable detection (0.0004 s^−1).)
TGGK^acAPR | - (- indicates no activity above the limit of reliable detection (0.0004 s^−1).)
QTAK^acDAG | - (- indicates no activity above the limit of reliable detection (0.0004 s^−1).)
AARK^acSAP | 0.0026 ± 0.0002 s^−1
SVRK^acGIM | 0.0036 ± 0.0008 s^−1
LSGK^acGNP | - (- indicates no activity above the limit of reliable detection (0.0004 s^−1).)
APRK^acQLA | 0.00163 ± 0.00014 s^−1
GALK^acAPS | - (- indicates no activity above the limit of reliable detection (0.0004 s^−1).)
GVGK^acYIN | 0.0007 ± 0.0004 s^−1
SHLK^acAHL | - (- indicates no activity above the limit of reliable detection (0.0004 s^−1).)
EVGK^acLLN | - (- indicates no activity above the limit of reliable detection (0.0004 s^−1).)
ITGK^acPSG | - (- indicates no activity above the limit of reliable detection (0.0004 s^−1).)
